The results in this text go back to ChEMBL document CHEMBL1649137, “Genetic analysis of factors affecting susceptibility of Bacillus subtilis to daptomycin” (2009).

Converted amounts (≈) assume the structure as drawn.

Holding throughout (format): functional
The subject of assay [1] is Bacillus subtilis. Put plainly: Induction of sigM gene expression in Bacillus subtilis W168 by microarray analysis. The gist of the method: (§1)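 W168 grown in Ca2+-supplemented Mueller-Hinton broth at 37°C to OD600 0.4, split, and one half exposed to 1 μg/ml daptomycin for 20 min. Total RNA from three biological replicates; cDNA labeled with Alexa Fluor 555/647 and co-hybridized at 42°C for 16–18 h. Genes with summed intensity <20 or SD > mean were dropped. Fold change is treated/untreated signal, from ≥6 spot measurements.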

The test system of assay [2] is Bacillus subtilis. Put plainly: Decrease in fabHA gene expression in Bacillus subtilis W168 by microarray analysis. The procedure, abridged: as §1
Assay [3] relates to Bacillus subtilis. Put plainly: Decrease in ywfB gene expression in Bacillus subtilis W168 by microarray analysis. The gist of the method: as §1
Assay [4] concerns Bacillus subtilis. Put plainly: Decrease in yxeQ gene expression in Bacillus subtilis W168 by microarray analysis. The gist of the method:
as §1

Assay [5] has as its system Bacillus subtilis. Put plainly: Antibacterial activity against liar gene-deficient Bacillus subtilis W168 mutant by liquid growth inhibition assay. The procedure, abridged:
(§2)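 Daptomycin MIC by liquid growth inhibition. Overnight cultures diluted 1:100, grown to mid-log, rediluted to 5 × 10^5 CFU/ml in Mueller-Hinton broth with 50 mg/liter Ca2+. At least 10 concentrations near the predicted MIC, plus a no-drug control, added at start; 200 μl. OD600 read every 20 min for 24 h at 37°C with shaking. Inhibition: 24 h OD600 <0.05. MIC is the mode of at least triplicates.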

Assay [6] deals with Bacillus subtilis. Put plainly: Antibacterial activity against liaH, pspA and sigW gene-deficient Bacillus subtilis CU1065 mutant by liquid growth inhibition assay. The procedure, abridged: as §2
In assay [7] the test system is Bacillus subtilis. Put plainly: Antibacterial activity against Bacillus subtilis W168 mutant with alteration in membrane composition at 25 degC by liquid growth inhibition assay. The gist of the method: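 Mid-log cells diluted to 5 × 10^5 CFU/ml in Mueller-Hinton broth with 50 mg/liter Ca2+. At least 10 concentrations near the predicted MIC, plus an untreated control, present from the start. Growth followed by OD600. Inhibition: final 24 h OD600 <0.05. MIC is the mode of at least triplicates.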

In assay [8] the test system is Bacillus subtilis. Put plainly: Antibacterial activity against ywnE gene-deficient Bacillus subtilis CU1065 mutant by liquid growth inhibition assay. The procedure, abridged:
as §2

`CCCCCCCCCC(=O)N[C@@H](Cc1c[nH]c2ccccc12)C(=O)N[C@H](CC(N)=O)C(=O)N[C@@H](CC(=O)O)C(=O)N[C@@H]1C(=O)NCC(=O)N[C@@H](CCCN)C(=O)N[C@@H](CC(=O)O)C(=O)N[C@H](C)C(=O)N[C@@H](CC(=O)O)C(=O)NCC(=O)N[C@H](CO)C(=O)N[C@@H]([C@H](C)CC(=O)O)C(=O)N[C@@H](CC(=O)c2ccccc2N)C(=O)O[C@@H]1C`: the “fold change (FC)” value in the assay with Bacillus subtilis [1] came out at 2.1; in the assay with Bacillus subtilis [2] it was 2.3; in the assay on Bacillus subtilis [3] it was 7.9; in the assay with Bacillus subtilis [4] it was 0.5. Also, the minimum inhibitory concentration (MIC) (usually the lowest concentration that inhibits growth of the organism) in the assay with Bacillus subtilis [5] was determined as 0.5 µg/mL (≈ 0.309 µM); in the assay with Bacillus subtilis [6] it was 0.2 µg/mL (≈ 0.123 µM); with Bacillus subtilis [7] it was 0.7 µg/mL (≈ 0.432 µM); in the assay on Bacillus subtilis [8], 1 µg/mL (≈ 0.617 µM).
